# Test results as given in ChEMBL document CHEMBL1134964, “Heterocyclic benzazole derivatives with antimycobacterial in vitro activity” (2002).
# How the values were obtained:
# Format in all cases: functional
# [1] = system: Mycobacterium kansasii; assay: In vitro inhibition of Mycobacterium Kansasi (My 235/80) growth after 21 days culture.; settings: 504 h
# [2] = system: Mycobacterium kansasii; assay: In vitro inhibition of Mycobacterium Kansasi (My 235/80) growth after 14 days culture.; settings: 336 h
# [3] = system: Mycobacterium kansasii; assay: In vitro inhibition of Mycobacterium Kansasi (My 235/80) growth after 7 days culture.; settings: 168 h
# [4] = system: Mycobacterium kansasii; assay: In vitro inhibition of Mycobacterium Kansasi (My 6 509/96) growth after 21 days culture.; settings: 504 h
# [5] = system: Mycobacterium kansasii; assay: In vitro inhibition of Mycobacterium Kansasi (My 6 509/96) growth after 14 days culture.; settings: 336 h
# [6] = system: Mycobacterium avium; assay: In vitro inhibition of Mycobacterium Avium growth after 14 days culture.; settings: 336 h
# How it was run: (§1)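 Micromethod broth MIC. Compounds tested at 500, 250, 125, 32, 16, 8, 4 and 2, plus one intermediate level between 125 and 32. Plates incubated at 37 C and read at 7, 14 and 21 days. MIC is the lowest concentration at which growth of the mycobacteria was inhibited. MIC could not be set where solubility in the test medium was limited.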
# [7] = system: Mycobacterium kansasii; assay: In vitro inhibition of Mycobacterium Kansasi (My 6 509/96) growth after 7 days culture.; settings: 168 h
# [8] = system: Mycobacterium tuberculosis; assay: In vitro inhibition of Mycobacterium Tuberculosis (My 331/88) growth after 21 days culture.; settings: 504 h; how it was run: as §1
# [9] = system: Mycobacterium tuberculosis; assay: In vitro inhibition of Mycobacterium Tuberculosis (My 331/88) growth after 14 days culture.; settings: 336 h; how it was run: as §1
# [10] = system: Mycobacterium avium; assay: In vitro inhibition of Mycobacterium Avium (My 330/88) growth after 21 days culture.; settings: 504 h; how it was run: as §1
# [11] = Ratio of cytotoxicity to minimum inhibitory concentration of Mycobacterium tuberculosis My 331/88 was evaluated
# [12] = system: HeLa; assay: The compound was tested for cytotoxicity against HeLa cells.; settings: Homo sapiens
# [13] = system: Mycobacterium kansasii; assay: In vitro minimum inhibitory concentration the compound for anti-mycobacterial activity was determined against Mycobacterium kansasii (My 235/80) by micromethod after 14 days of incubation; settings: 336 h
# [14] = system: Mycobacterium kansasii; assay: In vitro minimum inhibitory concentration the compound for anti-mycobacterial activity was determined against Mycobacterium kansasii (My 235/80) by micromethod after 21 days of incubation; settings: 504 h
# [15] = system: Mycobacterium kansasii; assay: In vitro minimum inhibitory concentration the compound for anti-mycobacterial activity was determined against Mycobacterium kansasii (My 6 509/96) by micromethod after 7 days of incubation; settings: 168 h
SMILES,MIC [1] [µM],MIC [2] [µM],MIC [3] [µM],MIC [4] [µM],MIC [5] [µM],MIC [6] [µM],MIC [7] [µM],MIC [8] [µM],MIC [9] [µM],MIC [10] [µM],Safety index [11],CC50 [12] [µM],MIC [13] [µM],MIC [14] [µM],MIC [15] [µM]
O=[N+]([O-])c1ccc(CSc2nc3ccccc3s2)cc1,> 250,> 62,32,> 125,> 32,32,32,> 125,> 32,> 62,–,–,–,–,–
NC(=S)c1ccc(CSc2nc3ccccc3o2)cc1,16,16,8,16,16,32,8,16,8,32,9.8,78.6,–,–,–
O=[N+]([O-])c1ccc(CSc2nc3ccccc3s2)c([N+](=O)[O-])c1,16,8,8,> 32,8,> 32,8,4,2,> 32,>72,> 144,–,–,–
O=[N+]([O-])c1ccc(CSc2nc3ccccc3o2)c([N+](=O)[O-])c1,–,–,4,8,8,> 16,–,8,8,> 32,17,136,4,4,4
O=[N+]([O-])c1ccccc1CSc1nc2ccccc2o1,> 125,125,125,> 62,> 62,> 125,62,> 250,> 250,> 125,–,–,–,–,–
c1ccc(CSc2nc3ccccc3o2)cc1,250,250,125,250,125,62,32,500,250,125,–,–,–,–,–
NC(=S)c1ccc(CSc2nc3ccccc3s2)cc1,8,8,4,8,8,16,4,8,4,32,>39.5,> 158,–,–,–
N#Cc1ccc(CSc2nc3ccccc3o2)cc1,> 32,32,32,> 32,32,62,16,> 62,> 62,62,–,–,–,–,–
N#Cc1ccc(CSc2nc3ccccc3s2)cc1,> 500,250,125,32,32,32,16,62,62,> 32,–,–,–,–,–
Sc1nc2ccccc2o1,1000,1000,500,1000,500,250,250,500,500,500,–,–,–,–,–
O=[N+]([O-])c1cccc(CSc2nc3ccccc3o2)c1,> 32,> 32,32,> 32,32,> 32,32,125,> 62,> 62,–,–,–,–,–
O=[N+]([O-])c1cccc(CSc2nc3ccccc3s2)c1,> 125,> 125,62,> 62,62,62,32,> 125,> 62,62,–,–,–,–,–
O=[N+]([O-])c1cc(CSc2nc3ccccc3s2)cc([N+](=O)[O-])c1,> 62,16,16,> 62,32,62,–,2,2,62,>72,> 144,–,–,–
N#Cc1cccc(CSc2nc3ccccc3o2)c1,125,62,32,62,62,62,32,125,125,62,–,–,–,–,–
N#Cc1cccc(CSc2nc3ccccc3s2)c1,500,250,125,125,62,32,32,250,62,62,–,–,–,–,–
O=[N+]([O-])c1ccccc1CSc1nc2ccccc2s1,–,125,62,125,32,125,–,500,125,> 250,–,–,–,500,32
O=[N+]([O-])c1ccc(CSc2nc3ccccc3o2)cc1,> 62,32,32,> 32,32,> 32,32,> 125,> 62,> 62,–,–,–,–,–
O=[N+]([O-])c1cc(CSc2nc3ccccc3o2)cc([N+](=O)[O-])c1,4,4,2,8,8,> 16,4,8,8,> 32,>18.9,> 151,–,–,–
NNC(=O)c1ccncc1 [ISONIAZID],> 250,> 250,> 250,4,2,> 250,2,1,0.5,> 250,–,–,–,–,–
